# Data: PMC3865530 (Current pharmaceutical design, 2012)
# Experiments:
# Assay type in all cases: binding
# [1] = system: Tel24 human telomeric quadruplex DNA; assay: UV-thermal melting with telomeric quadruplex DNA; details: ligand:DNA ratio 4:1; 80 mM KCl; Tm of free Tel24 67 °C
# AATT duplex sequence = assay: UV-thermal melting with AT-rich hairpin duplex DNA; details: ligand:DNA ratio 2:1; 80 mM KCl; Tm of free AATT 69 °C
# (CG)4 duplex sequence = assay: UV-thermal melting with GC-rich hairpin duplex DNA; details: ligand:DNA ratio 2:1; 80 mM KCl; Tm of free (CG)4 63 °C
# Summary of the method: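 Duplex melted in 10 mM K₂HPO₄, 80 mM KCl, 3 mM EDTA, pH 7.3, at 2–3 µM single-strand, in 1 cm quartz cuvettes. Ligand was titrated from stock to compound:DNA ratios up to 4:1. Absorbance at 260 nm was followed while heating at 0.5 °C/min. ΔTm was taken at 2:1, reproducible within ±1 °C.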
SMILES,∆Tm of Tel24 quadruplex [1],∆Tm of AATT duplex (AATT duplex sequence),∆Tm of (CG)4 duplex ((CG)4 duplex sequence)
"COS(=O)(=O)[O-].Cc1cc2c3c([n+](C)c4ccc(F)cc4c3c1)-c1cc(F)ccc1N2C [RHPS4, 3,11-difluoro-6,8,13-trimethyl-8H-quino[4,3,2-kl] acridinium methosulfate]",very similar melting values as DB832,very little affinity,very little affinity
Cn1cc(NC(=O)c2cc(NC(=O)c3cc(NC=O)cn3C)cn2C)cc1C(=O)NCCC(=N)N [Distamycin],did not show any significant increase,strong binder,–
